Key:
[1] = system: HT-29; experiment: Cell cycle arrest in human HT-29 cells assessed as accumulation at S-phase at 25 uM after 48 hrs by propidium iodide staining based flow cytometry (reference value: 37.82%); format: functional
[2] = system: SW-620; experiment: Cell cycle arrest in human SW620 cells assessed as accumulation at S-phase at 50 uM after 48 hrs by propidium iodide staining based flow cytometry (reference value: 43.72%); format: functional
[3] = system: HT-29; experiment: Cell cycle arrest in human HT-29 cells assessed as accumulation at G1-phase at 75 uM after 48 hrs by propidium iodide staining based flow cytometry (reference value: 41.86%); format: functional
[4] = system: HT-29; experiment: Cell cycle arrest in human HT-29 cells assessed as accumulation at G2-phase at 75 uM after 48 hrs by propidium iodide staining based flow cytometry (reference value: 15.45%); format: functional
[5] = system: HT-29; experiment: Down regulation of CDK1 expression in human HT-29 cells after 48 hrs by Western blot analysis; format: functional, cell-based
Outline: (§1)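 HT29 or SW620 cells were treated at 0, 25, 50 and 75 μM for 48 h and lysed in RIPA with protease and phosphatase inhibitors. Protein was quantified by BCA. 50 μg lysate was run on 8–15% SDS-PAGE and transferred to PVDF. Blocking was 5% BSA/TBST for 2 h; primary antibodies were applied overnight at 4 °C, then HRP secondary 1 h at room temperature.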

[6] = system: HT-29; experiment: Upregulation of p21 expression in human HT-29 cells after 48 hrs by Western blot analysis; format: functional, cell-based
[7] = system: HT-29; experiment: Induction of apoptosis in human HT-29 cells assessed as necrotic cells at 25 uM after 48 hrs by Annexin-V-FITC/propidium iodide staining based flow cytometry (reference value: 1.6%); format: functional
[8] = system: HT-29; experiment: Induction of apoptosis in human HT-29 cells assessed as reduction in MCL1 expression after 48 hrs by Western blot analysis; format: functional, cell-based; outline: as §1
[9] = system: SW-620; experiment: Increase in PTEN expression in human SW620 cells after 48 hrs by Western blot analysis; format: functional, cell-based; outline: as §1
[10] = target: Receptor tyrosine-protein kinase erbB-2 (Homo sapiens, UniProt P04626); experiment: Inhibition of human ERBB2 (K646 to V1225 residues) expressed in mammalian expression system assessed as residual activity at 5 uM by KINOMEscan assay relative to control
[11] = target: Focal adhesion kinase 1 (Homo sapiens, UniProt Q05397); experiment: Inhibition of human FAK (D402 to R696 residues) expressed in bacterial expression system assessed as residual activity at 5 uM by KINOMEscan assay relative to control
[12] = target: Fibroblast growth factor receptor 3 (Homo sapiens, UniProt P22607); experiment: Inhibition of partial length human FGFR3 (R442 to S771 residues) expressed in bacterial expression system assessed as residual activity at 5 uM by KINOMEscan assay relative to control
[13] = target: Dual specificity mitogen-activated protein kinase kinase 1 (Homo sapiens, UniProt Q02750); experiment: Inhibition of full length human MEK1 (M1 to V393 residues) expressed in mammalian expression system assessed as residual activity at 5 uM by KINOMEscan assay relative to control
[14] = target: Serine/threonine-protein kinase PAK 1 (Homo sapiens, UniProt Q13153); experiment: Inhibition of human PAK1 (S149 to H545 residues) expressed in bacterial expression system assessed as residual activity at 5 uM by KINOMEscan assay relative to control
[15] = target: 3-phosphoinositide-dependent protein kinase 1 (Homo sapiens) (UniProt O15530); experiment: Inhibition of full length human PDPK1 (M1 to Q556 residues) expressed in bacterial expression system assessed as residual activity at 5 uM by KINOMEscan assay relative to control
[16] = target: Phosphatidylinositol 4-phosphate 3-kinase C2 domain-containing subunit beta (Homo sapiens, UniProt O00750); experiment: Inhibition of human PIK3C2B (M1 to L1634 residues) expressed in mammalian expression system assessed as residual activity at 5 uM by KINOMEscan assay relative to control
[17] = target: Serine/threonine-protein kinase pim-1 (Homo sapiens, UniProt P11309); experiment: Inhibition of human PIM1 (A15 to K313 residues) expressed in bacterial expression system assessed as residual activity at 5 uM by KINOMEscan assay relative to control
[18] = target: RAF proto-oncogene serine/threonine-protein kinase (Homo sapiens, UniProt P04049); experiment: Inhibition of human RAF1 (I330 to T640 residues) expressed in bacterial expression system assessed as residual activity at 5 uM by KINOMEscan assay relative to control
[19] = target: Proto-oncogene tyrosine-protein kinase receptor Ret (Homo sapiens, UniProt P07949); experiment: Inhibition of human RET (E713 to D1014 residues) expressed in bacterial expression system assessed as residual activity at 5 uM by KINOMEscan assay relative to control
[20] = target: Ribosomal protein S6 kinase alpha-3 (Homo sapiens, UniProt P51812); experiment: Inhibition of human N-terminal RSK2 kinase domain 1 (M1 to D394 residues) expressed in mammalian expression system assessed as residual activity at 5 uM by KINOMEscan assay relative to control
[21] = target: Proto-oncogene tyrosine-protein kinase Src (Homo sapiens, UniProt P12931); experiment: Inhibition of human SRC (L240 to L536 residues) expressed in bacterial expression system assessed as residual activity at 5 uM by KINOMEscan assay relative to control
[22] = target: Serine/threonine-protein kinase Chk1 (Homo sapiens, UniProt O14757); experiment: Binding affinity to human CHEK1 (M1 to G289 residues) expressed in bacterial expression system by KINOMEscan assay
[23] = target: Dual specificity tyrosine-phosphorylation-regulated kinase 1B (Homo sapiens, UniProt Q9Y463); experiment: Binding affinity to full length human DYRK1B (M1 to S629 residues) expressed in bacterial expression system by KINOMEscan assay
[24] = target: Mitogen-activated protein kinase 8 (Homo sapiens, UniProt P45983); experiment: Binding affinity to full length human JNK1 (M1 to Q384 residues) expressed in mammalian expression system by KINOMEscan assay
[25] = target: Mast/stem cell growth factor receptor Kit (Homo sapiens, UniProt P10721); experiment: Binding affinity to human KIT (I571 to D952 residues) expressed in bacterial expression system by KINOMEscan assay
[26] = target: MAP kinase-interacting serine/threonine-protein kinase 1 (Homo sapiens, UniProt Q9BUB5); experiment: Binding affinity to full length human MKNK1 (M1 to L424 residues) expressed in mammalian expression system by KINOMEscan assay
[27] = target: Serine/threonine-protein kinase pim-2 (Homo sapiens, UniProt Q9P1W9); experiment: Binding affinity to human PIM2 (M1 to E291 residues) expressed in bacterial expression system by KINOMEscan assay
[28] = target: Serine/threonine-protein kinase RIO2 (Homo sapiens, UniProt Q9BVS4); experiment: Binding affinity to human RIOK2 (M1 to D313 residues) expressed in mammalian expression system by KINOMEscan assay
[29] = target: High affinity nerve growth factor receptor (Homo sapiens, UniProt P04629); experiment: Binding affinity to human TRKA (G475 to G790 residues) expressed in mammalian expression system by KINOMEscan assay

Question: Which Activity [1] does the source give for `CC(C)CN(C(=O)c1cccnc1)c1c2ccccc2c(=O)n2c1[nH]c1ccccc12` here?
Answer: Its Activity is 37.2%.

Question: What about the Activity [2] of the same molecule?
Answer: Its Activity is 32.39%.

Question: What about the Activity [3] of the same molecule?
Answer: The Activity was 43.36%.

Question: What about the Activity [4] of the same molecule?
Answer: The Activity was 21.78%.

Question: And the Activity [5]?
Answer: The Activity was “Dose-dependent effect”.

Question: What about the Activity [6] of the same molecule?
Answer: The Activity was “Dose-dependent effect”.

Question: What about the Activity [7] of the same molecule?
Answer: The Activity was 2.7%.

Question: And the Activity [8]?
Answer: Its Activity is “Dose-dependent effect”.

Question: What about the Activity [9] of the same molecule?
Answer: Its Activity is “Dose-dependent effect”.

Question: And the Activity [10]?
Answer: Its Activity is 97%.

Question: What about the Activity [11] of the same molecule?
Answer: The Activity was 100%.

Question: What about the Activity [12] of the same molecule?
Answer: The Activity was 80%.

Question: What about the Activity [13] of the same molecule?
Answer: The Activity was 91%.

Question: What about the Activity [14] of the same molecule?
Answer: Its Activity is 100%.

Question: What about the Activity [15] of the same molecule?
Answer: The Activity was 93%.

Question: And the Activity [16]?
Answer: The Activity was 97%.

Question: What about the Activity [17] of the same molecule?
Answer: Its Activity is 83%.

Question: What about the Activity [18] of the same molecule?
Answer: Its Activity is 89%.

Question: What about the Activity [19] of the same molecule?
Answer: The Activity was 100%.

Question: What about the Activity [20] of the same molecule?
Answer: The Activity was 91%.

Question: What about the Activity [21] of the same molecule?
Answer: Its Activity is 100%.

Question: What about the Kd [22] of the same molecule?
Answer: Its Kd is ≥ 5 µM.

Question: And the Kd [23]?
Answer: The Kd was ≥ 5 µM.

Question: What about the Kd [24] of the same molecule?
Answer: The Kd was ≥ 5 µM.

Question: What about the Kd [25] of the same molecule?
Answer: The Kd was ≥ 5 µM.

Question: What about the Kd [26] of the same molecule?
Answer: The Kd was ≥ 5 µM.

Question: What about the Kd [27] of the same molecule?
Answer: The Kd was ≥ 5 µM.

Question: What about the Kd [28] of the same molecule?
Answer: The Kd was ≥ 5 µM.

Question: What about the Kd [29] of the same molecule?
Answer: The Kd was ≥ 5 µM.
